Data reported in ChEMBL document CHEMBL1145867, “Muraymycins, novel peptidoglycan biosynthesis inhibitors: synthesis and SAR of their analogues” (2003).
Values after ≈ are worked out from the molar mass of the structure shown. Active and inactive are the calls of the source. No cut-off for these calls is given here.

What was measured:
[1] = system: Staphylococcus sp.; test: In vitro antimicrobial activity against CNS GC 4547 at 10.7 ug/ml soluble peptidoglycan; type: functional
[2] = system: Staphylococcus aureus; test: In vitro antimicrobial activity against Staphylococcus aureus GC 1131 at 10.7 ug/ml soluble peptidoglycan; type: functional
[3] = system: Enterococcus faecalis; test: In vitro antimicrobial activity against Enterococcus faecalis GC 4555 at 10.7 ug/ml soluble peptidoglycan; type: functional
[4] = system: Enterococcus faecalis; test: In vitro antimicrobial activity 10.7 ug/ml soluble peptidoglycan; type: functional
[5] = system: Bacteria; test: In vitro antimicrobial activity against gram-negative organisms (10)
[6] = system: Candida albicans; test: In vitro antimicrobial activity against Candida albicans […] at 32 ug/ml soluble peptidoglycan; type: functional
[7] = system: Staphylococcus aureus; test: In vitro antimicrobial activity against Staphylococcus aureus GC 2216 at 10.7 ug/ml soluble peptidoglycan; type: functional
[8] = system: Staphylococcus aureus; test: In vitro antimicrobial activity against Staphylococcus aureus GC 4536 at 10.7 ug/mL soluble peptidoglycan; type: functional
[9] = system: Staphylococcus sp.; test: In vitro antimicrobial activity against CNS GC 4538 at 10.7 ug/ml soluble peptidoglycan; type: functional
[10] = system: Staphylococcus sp.; test: In vitro antimicrobial activity against Coagulase-negative staphylococcus GC 4538 at 10.7 ug/ml soluble peptidoglycan; type: functional
[11] = system: Enterococcus faecalis; test: In vitro antimicrobial activity against Enterococcus faecalis GC 842 at 10.7 ug/ml soluble peptidoglycan; type: functional
[12] = system: Staphylococcus sp.; test: In vitro antimicrobial activity against CNS GC 4547 at 10.7 ug/mL soluble peptidoglycan; type: functional
[13] = The inhibitory activity of compound against MraY or MurG at 25 ug/mL; No Inhibition
[14] = The inhibitory activity of compound against MraY or MurG at 100 ug/mL; Inhibit
[15] = The inhibitory activity of compound against MraY or MurG at 6.25 ug/mL; No Inhibition
[16] = The inhibitory activity of compound against MraY or MurG at 50 ug/mL; Inhibit
[17] = system: Enterococcus faecalis; test: In vitro antimicrobial activity against Enterococcus faecalis GC 2242 at 10.7 ug/ml soluble peptidoglycan; type: functional
[18] = system: Staphylococcus aureus; test: In vitro antimicrobial activity against Staphylococcus aureus GC 4536 at 10.7 ug/ml soluble peptidoglycan; type: functional
[19] = system: Candida albicans; test: In vitro antimicrobial activity against Candida albicans […] at 10.7 ug/ml soluble peptidoglycan; type: functional
[20] = The inhibitory activity of compound against MraY or MurG at 12.5 ug/mL; No Inhibition
[21] = system: Enterococcus faecalis; test: In vitro antimicrobial activity against Enterococcus faecalis GC 842; type: functional
Method in brief: (§1)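 Broth microdilution per NCCLS guidance. Serial dilutions of each agent in microtiter plates are inoculated with each organism to 10⁵ CFU/mL and incubated 18–22 h at 35 C in ambient air. MIC is the lowest concentration giving complete growth inhibition, judged by the unaided eye.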

[22] = system: Staphylococcus sp.; test: In vitro antimicrobial activity against CNS GC 4547; type: functional; method in brief: as §1
[23] = system: Staphylococcus sp.; test: In vitro antimicrobial activity against CNS GC 4538; type: functional; method in brief: as §1
[24] = system: Staphylococcus aureus; test: In vitro antimicrobial activity against Staphylococcus aureus GC 2216; type: functional; method in brief: as §1
[25] = system: Staphylococcus aureus; test: In vitro antimicrobial activity against Staphylococcus aureus GC 4536; type: functional; method in brief: as §1
[26] = system: Bacteria; test: In vitro antimicrobial activity against gram-negative organisms (10); type: functional; method in brief: as §1
[27] = system: Enterococcus faecalis; test: In vitro antimicrobial activity against Enterococcus faecalis GC 4555; type: functional; method in brief: as §1
[28] = system: Staphylococcus aureus; test: In vitro antimicrobial activity against Staphylococcus aureus GC 1131; type: functional; method in brief: as §1
[29] = system: Enterococcus faecalis; test: In vitro antimicrobial activity against Enterococcus faecalis GC 2242; type: functional; method in brief: as §1
[30] = system: Staphylococcus sp.; test: In vitro antimicrobial activity against Coagulase-negative staphylococcus GC 4538; type: functional; method in brief: as §1
[31] = system: Pseudomonas aeruginosa; test: In vitro antimicrobial activity against Pseudomonas aeruginosa GC 2214; type: functional; method in brief: as §1
[32] = system: Escherichia coli; test: In vitro antimicrobial activity against Escherichia coli GC 4560; type: functional; method in brief: as §1
[33] = system: Enterobacter cloacae; test: In vitro antimicrobial activity against Enterobacter cloacae GC 3783; type: functional; method in brief: as §1
[34] = system: Staphylococcus aureus; test: In vitro antimicrobial activity against Staphylococcu aureus GC 2216; type: functional; method in brief: as §1
[35] = system: Staphylococcus aureus; test: In vitro antimicrobial activity against Staphylococcu aureus GC 1131; type: functional
Method in brief: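 Broth dilution per NCCLS recommendations. Serial dilutions in microtiter plates inoculated to 10⁵ CFU/mL, then incubated 18–22 h at 35 C in ambient air. MIC taken as the lowest concentration giving complete growth inhibition by unaided eye.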

[36] = system: Pseudomonas aeruginosa; test: In vitro antimicrobial activity against Pseudomonas aeruginosa GC 4532; type: functional; method in brief: as §1
[37] = system: Escherichia coli; test: In vitro antimicrobial activity against Escherichia coli GC 4559; type: functional; method in brief: as §1
[38] = system: Escherichia coli; test: In vitro antimicrobial activity against Escherichia coli GC 3226; type: functional; method in brief: as §1
[39] = system: Klebsiella pneumoniae; test: In vitro antimicrobial activity against Klebsiella pneumoniae GC 4534; type: functional; method in brief: as §1
[40] = system: Serratia marcescens; test: In vitro antimicrobial activity against In vitro antimicrobial activity against Serratia marcescens GC 4077
[41] = system: Serratia marcescens; test: In vitro antimicrobial activity against Serratia marcescens GC 4077; type: functional; method in brief: as §1
[42] = system: Enterococcus sp.; test: In vitro antimicrobial activity against Enterococci; type: functional; method in brief: as §1
[43] = system: Candida albicans; test: In vitro antimicrobial activity against Candida albicans GC 3066; type: functional; method in brief: as §1
[44] = system: Escherichia coli; test: In vitro antimicrobial activity against Escherichia coli GC 2214; type: functional; method in brief: as §1
[45] = system: Staphylococcus aureus; test: In vitro antimicrobial activity against Staphylococcu aureus GC 4536; type: functional; method in brief: as §1
[46] = system: Staphylococcus sp.; test: In vitro antimicrobial activity against Staphylococci; type: functional, staphyl ococcus species; method in brief: as §1
[47] = Staphylococcus sp., read-out: MIC

| SMILES | MIC [2] [µg/mL] | MIC [3] [µg/mL] | MIC [5] [µg/mL] | MIC [7] [µg/mL] | MIC [9] [µg/mL] | MIC [10] [µg/mL] | MIC [11] [µg/mL] | Inhibitory activity [13] | Inhibitory activity [14] | Inhibitory activity [15] | Inhibitory activity [16] | Inhibitory activity [20] | MIC [21] [µg/mL] | MIC [22] [µg/mL] | MIC [23, 47] [µg/mL] | MIC [26] [µg/mL] | MIC [27] [µg/mL] | MIC [29] [µg/mL] | also measured |
| --- | --- | --- | --- | --- | --- | --- | --- | --- | --- | --- | --- | --- | --- | --- | --- | --- | --- | --- | --- |
| COc1ccc(Cn2c(=O)ccn([C@@H]3OC([C@@H](O)[C@H](NCCCNC(=O)[C@H](NC(=O)OCc4ccccc4)C(O)C(C)C)C(=O)OC(C)(C)C)[C@@H](O[Si](C)(C)C(C)(C)C)[C@H]3O[Si](C)(C)C(C)(C)C)c2=O)cc1 (stereo not given in full) | 128 (≈ 123 µM) | 64 (≈ 61.4 µM) | 64 (≈ 61.4 µM) | 128 (≈ 123 µM) | 128 (≈ 123 µM) | 128 (≈ 123 µM) | 64 (≈ 61.4 µM) | – | – | – | – | – | – | – | – | – | – | – | MIC [1]: 128 µg/mL (≈ 123 µM); MIC [4]: 64 µg/mL (≈ 61.4 µM); MIC [6]: 32 µg/mL (≈ 30.7 µM); MIC [8]: 128 µg/mL (≈ 123 µM) |
| COc1ccc(Cn2c(=O)ccn([C@@H]3OC([C@@H](O)[C@H](NCCCNC(=O)[C@H](N)C(O)C(C)C)C(=O)OC(C)(C)C)[C@@H](O[Si](C)(C)C(C)(C)C)[C@H]3O[Si](C)(C)C(C)(C)C)c2=O)cc1 (stereo not given in full) | 128 (≈ 141 µM) | 128 (≈ 141 µM) | > 128 | 128 (≈ 141 µM) | 128 (≈ 141 µM) | 128 (≈ 141 µM) | > 128 | inactive | Inhibit | inactive | Inhibit | inactive | – | – | – | – | – | – | MIC [12]: 8 µg/mL (≈ 8.81 µM); MIC [17]: 128 µg/mL (≈ 141 µM); MIC [18]: 128 µg/mL (≈ 141 µM); MIC [19]: 128 µg/mL (≈ 141 µM) |
| COC1C(O)[C@@H](OC(C(NCCCNC(=O)[C@H](NC(=O)[C@@H](NC(=O)N[C@H](C(=O)O)C(C)C)C2CCN=C(N)N2)C(OC(=O)CCCCCCCCCCCN(O)C(=N)N)C(C)C)C(=O)O)[C@H]2O[C@@H](n3ccc(=O)[nH]c3=O)[C@H](O)[C@@H]2O)O[C@H]1CN (stereo not given in full) | – | – | – | – | – | – | – | – | – | – | – | – | 4 (≈ 3.33 µM) | 8 (≈ 6.66 µM) | 1 (≈ 0.832 µM) | 8 (≈ 6.66 µM) | 16 (≈ 13.3 µM) | 32 (≈ 26.6 µM) | MIC [24]: 8 µg/mL (≈ 6.66 µM); MIC [25]: 4 µg/mL (≈ 3.33 µM); MIC [28]: 4 µg/mL (≈ 3.33 µM); MIC [30]: 2 µg/mL (≈ 1.66 µM) |
| COc1ccc(Cn2c(=O)ccn([C@@H]3OC([C@H](O)[C@H](NCCCNC(=O)[C@@H](C)N)C(=O)OC(C)(C)C)[C@@H](O[Si](C)(C)C(C)(C)C)[C@H]3O[Si](C)(C)C(C)(C)C)c2=O)cc1 (stereo not given in full) | – | – | – | – | – | – | – | inactive | Inhibit | inactive | Inhibit | inactive | 4 (≈ 4.7 µM) | 4 (≈ 4.7 µM) | 4 (≈ 4.7 µM) | 64 (≈ 75.3 µM) | 8 (≈ 9.41 µM) | 4 (≈ 4.7 µM) | MIC [23]: 8 µg/mL (≈ 9.41 µM); MIC [31]: 128 µg/mL (≈ 151 µM); MIC [32]: 128 µg/mL (≈ 151 µM); MIC [33]: 128 µg/mL (≈ 151 µM); MIC [34]: 8 µg/mL (≈ 9.41 µM); MIC [35]: 4 µg/mL (≈ 4.7 µM); MIC [36]: 128 µg/mL (≈ 151 µM); MIC [37]: 128 µg/mL (≈ 151 µM); MIC [38]: 128 µg/mL (≈ 151 µM); MIC [39]: 128 µg/mL (≈ 151 µM); MIC [40]: 128 µg/mL (≈ 151 µM); MIC [41]: 128 µg/mL (≈ 151 µM); MIC [42]: 4 µg/mL (≈ 4.7 µM); MIC [43]: 128 µg/mL (≈ 151 µM); MIC [44]: 128 µg/mL (≈ 151 µM); MIC [45]: 4 µg/mL (≈ 4.7 µM); MIC [46]: 4 µg/mL (≈ 4.7 µM) |
